Screening data: PubChem BioAssay, several laboratories
The list is not random: actives were taken first. Their share in the collection is about 5.4%.
HePTP inhibitor: inhibitors of human HePTP phosphatase, primary screen, biochemical, absorbance, leukemia target; Tyrosine-protein phosphatase non-receptor type 7 (Homo sapiens), P35236; recombinant HePTP phosphatase activity, OD absorbance; inhibition, % at 20 µM; hit rate 0.64% among 110,000; AID 521, 2006; in the data active = inhibition above about 50%
PostGolgi ctrl: growth inhibition of yeast control strain, primary screen, counter-screen for post-Golgi transport modulator project. efflux-deficient yeast background strain, growth absorbance A615, 16 h. inhibition, % at 10 µM. hit rate 5% among 98,000
Ecoli tolC: growth inhibitors of E. coli tolC mutant, primary screen, strain BW25113 ΔtolC::kan, 384-well; OD615; growth inhibition, % at 10 µM (by protocol); hit rate 2.2% among 65,000;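 active = growth inhibition at or above a cutoff equal to the mean over every tested compound plus 3 SD, cut at about 60% in these data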;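 also: growth measured after 20 h incubation at 37 °C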
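test system = E. coli BW25113 ΔtolC::kan bacteria | medium = LB with kanamycin 50 µg/mL | signal = OD at 615 nm | schedule = 37 °C, 20 h exposure | evaluation = % inhibition of E. coli growth | compound dosing = one dose of 10 µM final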
PostGolgi yeast: phenotypic screen on post-Golgi transport, primary screen; post-Golgi transport phenotypic cell assay; inhibition, % at 10 µM; hit rate 0.9% among 98,000;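 also: yeast cells grown in 1536-well plates; yeast grown about 18 h at 30C before absorbance read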
E coli WT exp: growth inhibitors of wild-type E. coli, primary screen, strain BW25113, expanded library, OD600; OD600 absorbance; growth inhibition, % at 100 µM; hit rate 0.15% among 98,000; AID 710, 2007;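 active = growth inhibition above about 50% at one test dose, limit read from the data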;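 also: growth measured after 20 h incubation at 37 °C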
PLAP activator: PLAP enzyme activators, biochemical, luminescence, HTS; purified PLAP enzyme, luminescent substrate read-out; stronger effect = higher value; activation fold at 20 µM; hit rate 1.2% among 96,000; in the data active = activation fold above about 2
Target sequence (P05187 whole entry, looked up): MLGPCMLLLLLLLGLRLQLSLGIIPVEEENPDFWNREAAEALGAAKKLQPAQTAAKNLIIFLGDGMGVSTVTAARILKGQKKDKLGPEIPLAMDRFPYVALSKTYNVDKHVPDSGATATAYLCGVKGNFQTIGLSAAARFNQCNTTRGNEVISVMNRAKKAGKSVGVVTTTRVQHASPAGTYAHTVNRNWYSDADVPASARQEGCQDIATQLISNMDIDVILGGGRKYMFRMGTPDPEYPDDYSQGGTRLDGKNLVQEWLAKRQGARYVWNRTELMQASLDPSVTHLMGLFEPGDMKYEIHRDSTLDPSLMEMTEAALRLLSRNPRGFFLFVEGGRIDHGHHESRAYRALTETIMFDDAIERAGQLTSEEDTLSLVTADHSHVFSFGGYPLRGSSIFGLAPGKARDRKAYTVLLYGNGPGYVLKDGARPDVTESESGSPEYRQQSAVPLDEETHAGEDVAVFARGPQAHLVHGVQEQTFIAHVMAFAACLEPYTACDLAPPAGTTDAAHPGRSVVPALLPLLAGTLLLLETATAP
A number is an active result; n = inactive; x = no result given. Rule as the data show it, unless noted: active = inhibition above about 30%; inactive = the rest.

SMILES | HePTP inhibitor | PostGolgi ctrl | Ecoli tolC | PostGolgi yeast | E coli WT exp | PLAP activator
CCOC(=O)c1[nH]c2ccc(F)cc2c1NC(=O)CN1CCN(C/C=C/c2ccccc2)CC1 | n | n | 98 | n | n | n
Cc1cc(OCc2ccc(F)cc2)nc(-c2ccccc2O)n1 | n | n | n | n | n | n
Clc1ccc(CSc2nnc(-c3ccccn3)n2Cc2ccco2)c(Cl)c1 | n | 52 | n | n | n | n
CC(C)SC1=NC(C)(C)C=C(/C=C/c2c(Cl)cccc2Cl)N1 | x | 74 | x | n | n | n
CC1=C(C(=O)OC2CCCCC2)C(c2ccco2)C2=C(CC(C)(C)CC2=O)N1 (stereo unspecified) | n | 41 | n | n | n | n
Cc1cc2cc(CNC(=O)c3ccc(S(=O)(=O)N(C)C)cc3)ccc2n1C | x | 31 | x | n | n | n
Clc1cccc(Cl)c1/C=C/c1nc2ccccc2[nH]1 | x | 66 | x | n | n | n
CCN(C(=O)c1cnc(N2CCN(c3ncccn3)CC2)c2ccccc12)c1cccc(Cl)c1 | n | n | n | n | n | n
CCc1ccc(N=c2c([N+](=O)[O-])nn(-c3ccccc3)n2O)cc1 | x | 34 | x | n | n | n
O=C(Nc1ccccc1)c1ccc(N2CCN(c3ccccn3)CC2)c(S(=O)(=O)N2CCOCC2)c1 | x | n | x | n | n | 2.1
COc1ccc(OC)c(S(=O)(=O)NCc2cn3cccc(C)c3n2)c1 | x | x | n | x | x | x
Cc1cc(N2C3CCC2CC(O)(c2ccc(F)cc2)C3)nc(-c2ccccc2)n1 (stereo unspecified) | n | n | 100 | n | n | n
Cc1cc(-c2ccccc2)nc(Oc2ccc(C(C)(C)C)cc2)c1S(C)(=O)=O | x | 63 | x | n | n | n
CC1(C)Cc2ccccc2-c2nc(NCCCO)n(-c3ccccc3)c(=O)c21 | n | n | n | n | n | n
O=C1OCCC1Sc1nnc(-c2ccccc2)o1 (stereo unspecified) | n | n | n | n | n | n
O=C(O)c1ccc(OC(F)(F)C(F)C(F)(F)F)cc1 (stereo unspecified) | n | n | n | n | n | n
CCNc1nc(NC(C)C)nc(N(C#N)Cc2ccccc2)n1 | n | n | 67 | n | n | n
COc1ccc(NC2SC(=O)N(CC(=O)O)C2=O)cc1 (stereo unspecified) | n | 37 | n | n | n | n
Cn1c(C(=O)N2CCN(c3cccc(C(F)(F)F)c3)CC2)cc2sccc21 | n | 48 | 71 | n | n | n
COc1ccc(OCC(=O)Nc2ccc3ccccc3c2)cc1 | n | x | x | x | x | x
CCCCc1nc(SCC(=O)Nc2ncccn2)n[nH]1 | x | n | x | n | n | n
CCCCc1nc(SCC(=O)Nc2ccc(S(N)(=O)=O)cc2)n[nH]1 | n | n | n | n | n | 2
Nc1c(-c2cccc(Cl)c2)cnn1-c1cccc(C(F)(F)F)c1 | x | n | x | n | n | n
CC(C)NC(=O)C(=O)NNC(=O)C12CC3CC(CC(C3)C1)C2 | n | x | x | x | x | x
O=C(CC1Nc2ccccc2NC1=O)Nc1cc(Cl)cc(Cl)c1 (stereo unspecified) | x | 67 | x | n | n | n
SMILES | HePTP inhibitor | PostGolgi ctrl | Ecoli tolC | PostGolgi yeast | E coli WT exp | PLAP activator
COc1ccccc1NC(=O)C1=C(C)NC(SCC(=O)c2ccccc2)=C(C#N)C1c1ccco1 (stereo unspecified) | n | n | n | n | n | n
CCNc1nc(NC(C)C)nc(N(C#N)CCOc2ccc(Cl)cc2Cl)n1 | n | 39 | 75 | n | n | n
O=C(Nc1ccc(OCC(F)(F)C(F)F)c(C(F)(F)F)c1)c1ccccc1O | x | 85 | x | n | n | n
CC(=O)OC1CC(C)(C)N(OC(=O)c2ccccc2)C(C)(C)C1 | n | n | n | n | n | n
COCc1[nH]nc2c1C(c1ccc(OC)c(OC)c1)C(C#N)=C(N)O2 (stereo unspecified) | n | n | n | n | n | n
CCN(CCCNC(=O)COc1cc(=O)n(CC)c2ccccc12)Cc1ccccc1 | n | 38 | n | n | n | n
COc1cccc(-n2nnnc2SCC(=O)Nc2ccc3c(c2)OCCO3)c1 | x | 31 | x | 39 | n | n
COc1ccccc1N1CCN(/N=C/c2cccc(C)c2)CC1 | n | x | x | x | x | x
CCc1ccc(S(=O)(=O)NCCc2csc(-c3cccnc3)n2)s1 | x | n | x | n | n | n
N#Cc1c(NC(=O)c2ccc(C(=O)O)cc2C(=O)O)sc2c1CCCC2 | n | x | x | x | x | x
CCOc1cc(/C=C2\SC(=S)N(NC(=O)c3ccccc3O)C2=O)ccc1O | n | x | x | x | x | x
O=C(NCc1cccs1)c1cccc(N2CCCC2=O)c1 | n | n | n | n | n | n
Cc1c(C(=O)NCc2cccnc2)oc2ccc(S(=O)(=O)N3CCC4(CC3)OCCO4)cc12 | x | n | x | n | n | n
CC1=C(C(=O)OCCOC(C)C)C(c2cc3c(cc2Br)OCO3)CC(=O)N1 (stereo unspecified) | x | 32 | x | n | n | n
CC(C)(C)C(=O)C(Cc1ccccc1)n1cncn1 (stereo unspecified) | x | 45 | x | 51 | n | n
Cc1nc2sc(C(c3cccc(F)c3)N3CCC(O)CC3)c(O)n2n1 (stereo unspecified) | n | n | n | n | n | n
CCOc1ccc(CN(CCO)CCO)cc1[N+](=O)[O-] | x | n | x | n | n | n
Cc1cccc(NS(=O)(=O)c2ccc(C3CCCCC3)cc2)n1 | x | n | x | n | n | n
COc1ccc2nc3oc(C(=O)N4CCN(c5cccc(C(F)(F)F)c5)CC4)cc3cc2c1 | n | n | n | n | n | n
COc1ccc(OC)c(/C=N/NC(=O)C(=O)Nc2ccc(OC)cc2OC)c1 | n | x | x | x | x | x
CCOC(=O)c1cnc(-n2nc(C)cc2C)nc1N(CC)CC | n | n | 63 | n | n | n
O=C(c1ccccc1)c1ccc2nc[nH]c2c1 | n | n | n | n | n | 2
CCOC(=O)c1sc(N/N=C/c2cccc(C)c2)nc1C | x | 38 | x | n | n | n
CCn1c2ccccc2c2cc(C3C(C#N)=C(N)Oc4n[nH]c(COC)c43)ccc21 (stereo unspecified) | n | n | 71 | n | n | n
Cc1cc(C)cc(N2C(=O)CC(N3CCOCC3)C2=O)c1 (stereo unspecified) | n | n | n | n | n | n
SMILES | HePTP inhibitor | PostGolgi ctrl | Ecoli tolC | PostGolgi yeast | E coli WT exp | PLAP activator
CCCCOc1ccccc1Cn1c(=O)oc2ccc(C)cc21 | x | n | 70 | n | n | n
Cc1ccc(-c2noc(CCC(=O)Nc3cc(C)ccn3)n2)cc1 | n | n | n | n | n | n
CCOc1ccc2ccccc2c1/C=N/N1C(=O)C2C(C1=O)C1C=CC2C12CC2 (stereo unspecified) | n | x | x | x | x | x
C=C(C)CN(CC)C(=O)COc1ccc(S(=O)(=O)Nc2ccc(OC)cc2)cc1 | x | n | x | n | n | n
O=C(c1c(F)c(F)c(F)c(F)c1F)N1CCN(c2cccc(C(F)(F)F)c2)CC1 | n | n | n | n | n | n
Cn1c2ccccc2c2cc(C(=O)NNS(=O)(=O)c3ccc(F)cc3)sc21 | x | 55 | x | n | n | n
COc1ccc(-n2nc([N+](=O)[O-])c(=NCCc3ccc(Cl)cc3)n2O)cc1 | x | 40 | x | n | n | n
C=CCN1C(=O)CS/C1=N/c1nccs1 | n | n | n | n | n | n
COc1cc(C2c3c(n[nH]c3C)C(=O)N2c2ccc(C)cc2)ccc1O (stereo unspecified) | n | n | n | n | n | 2.2
